Screens (PubChem BioAssay)
A selection: hits, their analogues and other compounds. The true share with any hit is near 3.1%.
Ecoli rRNA inh – reduced GFP signal of wild-type E. coli, primary screen, bacterial rRNA inhibitor project, GFP/RFP fluorescence, OD600, single point | E. coli WT GFP vs humanized-ribosome RFP mutants, 24 h; active compounds read low; DMSO median 0, no signal -100 | GFP signal change (wild-type ribosome), % (test concentration not listed) | 350,000 compounds, 1.6% hits | AID 720706, 2013;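 active means significant combined selectivity score with lowered wild-type GFP, culture density cut under 30%, mutant RFP and density less affected; inactive means any of these conditions unmet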
miR122 inh – miR-122 Renilla sensor signal increase in Huh7, primary screen, miR-122 inhibitor project, cell-based, single point, plate reader; Huh7 miR-122 Renilla luciferase sensor, 48 h; neutral wells = 0, positive control = 100; activation (reporter increase), % at 12.5 µM; 340,000 compounds, 0.3% hits; AID 602342, 2012;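 active means mean replicate activation score at least 90 and every replicate individually at or above 90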;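 further: higher luciferase means less miR-122 activity so hits act as miR-122 inhibitors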
CFTR F508del cor – F508del CFTR correction, initial screen, CFBE line, single point. CFBE cells, YFP halide quenching; stimulated with forskolin plus potentiator P3; % fluorescence drop versus neutral controls. 350,000 compounds, 0.36% hits. activity (quench increase), % at 7.58 µM;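 active means mean added fluorescence quench of at least 8% versus neutral control, with both replicates also reaching 8%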;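 further: cells transiently co-express mutant CFTR-F508del with the halide-sensitive YFP; corrector assay measuring rescue of mutant channel to the surface after 24 h compound exposure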
Cneo AK release – Cryptococcus neoformans cell lysis inducers, primary screen, AK release luminescence, single concentration | C. neoformans lysis, adenylate kinase release luminescence, 4 h; normalised: neutral wells 0, clomiphene wells 100 | lysis activity, % at 15 µM | 360,000 compounds, 0.2% hits;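 active means mean lysis activity across replicates of at least 80%, whatever share of replicates individually reach that level; inactive means mean lysis activity below 80%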
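Material: C. neoformans cells | Amount: Yeast cell density of 5 × 10^6 cells/mL | Medium: Fresh YPD growth medium | Dosing: Single dose | Times: Static 4 h at 37 °C with compound, 1 h detection | Detection: AK luminescence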
INS-1E GSIS act – GLuc luminescence reporter in INS-1E cells, primary screen for activators of glucose-dependent secretion of insulin; INS-1E GLuc reporter insulin secretion, 2-3 h; activation, % at 16.6 µM; 370,000 compounds, 0.61% hits;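 active means lowest replicate activation of at least 40%, so every replicate reaches that level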;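 further: 0% = median of neutral control wells and 100% = median of IBMX positive control wells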
Env fusion inh – inhibitors of HIV-1 Env-driven cell-cell fusion, primary screen, HeLa-JRFL effector, CEM21 target cells, luciferase | inhibition, % at 12.3 µM | 360,000 compounds, 1.1% hits | AID 651610, 2012;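 active means mean replicate inhibition score of at least 50 and every replicate individually at or above 50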;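 further: 0% = plate neutral controls and 100% = maraviroc near 300 nM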
* marks the source's active call; other numbers are inactive results; . = no result shown; [ ] = dose if it differs, or a comment.

SMILES	Ecoli rRNA inh	miR122 inh	CFTR F508del cor	Cneo AK release	INS-1E GSIS act	Env fusion inh
CC(=O)N1C[C@@H]2C(c3ccccc3)[C@H](C1)N2CC(F)(F)F (some centres undefined)	0	.	.	.	2	.
C[C@@H]1CCCCO[C@@H](CN(C)S(=O)(=O)c2cccs2)[C@@H](C)CN([C@H](C)CO)C(=O)c2cc(NC(=O)CCCN(C)C)ccc2O1	3	0[16.7 µM]	1	1	17	14[16.7 µM]
COc1ccc(C(=O)COC(=O)c2ccccc2O)c(OC)c1	-18*	5	-1	-2	4	-67
COc1cccc(C(=O)OCn2nnc3ccccc3c2=O)c1	-22*	2	-2	0	6	.
Cn1ccnc1SCc1cn2ccccc2n1	.	2	.	2	.	.
COc1ccc(S(=O)(=O)N(Cc2ccccc2)Cc2nc3ccccc3c(=O)[nH]2)cc1	.	3	.	1	-8	.
CC(C)n1cc(/C=C/c2cc[n+](C)cc2)c2ccccc21	79	-20	9.2*	-1	-32	72*
COc1ccc(C(=O)NC(=S)NC(C)c2ccccc2)cc1 (centres undefined)	-32*	2	1	4	-2	-21
CC1(Cc2ccccc2OC(F)(F)F)C(=O)Nc2ccc(S(=O)(=O)NC3CCCCC3)cc21 (centres undefined)	-18	84	0	-1	-38	55
COc1ccc(C(C#N)=C2C=C(Cl)C(=NO)C=C2Cl)cc1	-19*	.	0	.	-20	-1
C[C@H](CO)N1C[C@H](C)[C@@H](CN(C)Cc2ccccn2)Oc2cc(-c3ccc(C#N)cc3)ccc2S1(=O)=O	-10	.	-3	.	-5	-8[16.7 µM]
CC(C)(C)NC(=O)C(c1ccccc1)N(C(=O)C1CSC(=O)C1)c1ccccc1 (centres undefined)	.	-2	.	4	.	65*
COc1ccc2c3c([nH]c2c1)[C@H](CO)N(C(=O)c1ccncc1)CC31CN(Cc2cccnc2)C1	-3	.	.	.	13	.
COc1ccc(OCC(=O)NCC(c2cccs2)N2CCOCC2)cc1 (centres undefined)	1	-3	1	0	3	14
CCSc1ccc(C(=O)Nc2cccc(C)n2)cc1[N+](=O)[O-]	.	.	.	.	59*	-1
O=C(C1CC1)N1CCC(c2nc(-c3ccc(S(=O)(=O)NCC4CCCO4)cc3)no2)CC1 (centres undefined)	6	.	2	.	-10	.
COC(=O)c1ccc(/C=C/c2c(-c3ccc(OC)cc3)oc3ccccc23)cc1	9	3	-1	-10	3	8
C[C@@H]1CCCCO[C@H](CN(C)C(=O)Nc2ccc(C(F)(F)F)cc2)[C@H](C)CN([C@H](C)CO)C(=O)c2cc(NC(=O)Cc3ccccc3)ccc2O1	4	-9[16.7 µM]	0	59	-15	26[16.7 µM]
O=[N+]([O-])c1ccc(O)c(C(C#Cc2ccccc2)N2CCOCC2)c1 (centres undefined)	-32*	.	0	.	-14	89*
CC(C)NC(=O)N(C)C[C@@H]1Oc2ccc(NC(=O)c3ccncc3)cc2CC(=O)N([C@@H](C)CO)C[C@H]1C	0	-3[16.7 µM]	2	-1	-10	.
C[C@H](CO)N1C[C@H](C)[C@@H](CN(C)S(=O)(=O)c2ccc(F)cc2)OCCCC[C@H](C)Oc2ccc(NC(=O)Nc3ccc(C(F)(F)F)cc3)cc2C1=O	-2	3[16.7 µM]	7	-2	0	57*[16.7 µM]
COc1ccc(S(=O)(=O)NCCN2CCOCC2)c(C)c1C	9	37	1	-1	.	-13
COCC#Cc1cnc2c(c1)C(=O)N([C@@H](C)CO)C[C@H](C)[C@H](CN(C)C(C)=O)O2	5	12[16.7 µM]	-3	0	24	-39[16.7 µM]
CC1OC(CC(=O)O)CC2=C1C(=O)c1c(O)cccc1C2=O (centres undefined)	-44	-10	-3	.	72*	76*
